For 34 compounds, MIC results are on record in ChEMBL document CHEMBL2157923, “1,3-Azoles from ortho-naphthoquinones: synthesis of aryl substituted imidazoles and oxazoles and their potent activity against Mycobacterium tuberculosis” (Bioorg Med Chem, 2012).

The MIC is the lowest concentration that inhibits growth of the organism.

Values after ≈ are worked out from the molar mass of the structure shown. Active and inactive are the calls of the source. The calls are words filed in the database; no cut-off is given here.

Holding throughout (format): functional
For test [1], the system named is Mycobacterium tuberculosis. Kind of test: Antimycobacterial activity against isoniazid-resistant Mycobacterium tuberculosis ATCC 35822 after 7 days by resazurin microtitre assay. In short, it runs like this: (§1)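 REMA MIC. Strains kept on Ogawa-Kudoh medium 14 days at 37 °C. Suspension vortexed and adjusted to McFarland tube 1 (3.2 × 10^6 cfu/mL), then diluted 1:20 in Middlebrook 7H9 with 10% OADC and glycerol. Compounds tested from 100 ug/mL down to 0.19 ug/mL. Incubated 7 days at 37 °C, resazurin added, 2 more days at 37 °C; colour change read.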
On the technique in general: The colour change of resazurin is a common sign of viable cells or microbes.

The test system of test [2] is Mycobacterium tuberculosis. Kind of test: Antimycobacterial activity against rifampicin-resistant Mycobacterium tuberculosis ATCC 35338 after 7 days by resazurin microtitre assay. In outline:
as §1

Test [3] relates to Mycobacterium tuberculosis. The test can be described thus: Antimycobacterial activity against rifampicin-resistant Mycobacterium tuberculosis. In outline: as §1

As for `COc1ccccc1-c1nc2c([nH]1)c1c(c3ccccc32)OC(C)(C)CC1`, the MIC was 17.4 µM (≈ 6.24 µg/mL) in test [1] (ATCC 35822, 168 h) and 17.4 µM (≈ 6.24 µg/mL) in test [2] (ATCC 35338, 168 h).

As to `CC1(C)CCc2c(c3ccccc3c3nc(-c4ccccc4)[nH]c23)O1`, the minimum inhibitory concentration (MIC) in test [1] (ATCC 35822, 168 h) was 38 µM (≈ 12.5 µg/mL); in test [2] (ATCC 35338, 168 h), over 304 µM. In the case of `CC1(C)CCc2c(c3ccccc3c3nc(-c4ccccc4C(F)(F)F)[nH]c23)O1`, the MIC in test [1] (ATCC 35822, 168 h) worked out at 4 µM (≈ 1.59 µg/mL); in test [2] (ATCC 35338, 168 h) it was 2 µM (≈ 0.793 µg/mL). On to `CC1(C)CCc2c(c3ccccc3c3nc(-c4ccc(Br)cc4)[nH]c23)O1`, for which the MIC result in test [1] and in test [2] was “inactive” in each case. With `CC1(C)CCc2c(c3ccccc3c3nc(-c4ccccc4[N+](=O)[O-])[nH]c23)O1`, the MIC was 16.7 µM (≈ 6.24 µg/mL) in test [1] (ATCC 35822, 168 h) and 33.5 µM (≈ 12.5 µg/mL) in test [2] (ATCC 35338, 168 h). For `Cc1ccccc1-c1nc2c([nH]1)c1c(c3ccccc32)OC(C)(C)CC1`, the MIC in test [1] (ATCC 35822, 168 h) came to 4.5 µM (≈ 1.54 µg/mL); in test [2] (ATCC 35338, 168 h) it was 4.5 µM (≈ 1.54 µg/mL). Consider `CC1(C)CCc2c(c3ccccc3c3nc(-c4cccc(F)c4)[nH]c23)O1`, for which the MIC stood at 18 µM (≈ 6.24 µg/mL) in test [1] (ATCC 35822, 168 h) and 18 µM (≈ 6.24 µg/mL) in test [2] (ATCC 35338, 168 h). As to `CC1(C)CCc2c(c3ccccc3c3nc(-c4cccc(C(F)(F)F)c4)[nH]c23)O1`, the MIC in test [1] (ATCC 35822, 168 h) is 4 µM (≈ 1.59 µg/mL); in test [2] (ATCC 35338, 168 h) it was 4 µM (≈ 1.59 µg/mL).

Turning to `C=CCC1=C(O)C(=O)c2ccccc2C1=O`, the minimum inhibitory concentration (MIC) in test [1] (ATCC 35822, 168 h) worked out at 467 µM (≈ 100 µg/mL); in test [2] (ATCC 35338, 168 h), 117 µM (≈ 25 µg/mL).

In test [1] (ATCC 35822, 168 h), `CC1(C)CCc2c(c3ccccc3c3nc(-c4ccc([N+](=O)[O-])cc4)[nH]c23)O1` came in with an MIC of 4.2 µM (≈ 1.57 µg/mL). Besides, the MIC result in test [2] was “inactive”.

For `CC1(C)CCc2c(c3ccccc3c3nc(-c4cccc(Br)c4)[nH]c23)O1`, the MIC came to 15.3 µM (≈ 6.23 µg/mL) in test [1] (ATCC 35822, 168 h) and 15.3 µM (≈ 6.23 µg/mL) in test [2] (ATCC 35338, 168 h). Regarding `CC1(C)CCc2c(c3ccccc3c3nc(-c4cccnc4)[nH]c23)O1`, the MIC entry in test [1] and in test [2] was “inactive” each time. `CC1(C)CCc2c(c3ccccc3c3nc(-c4ccc(Cl)cc4)[nH]c23)O1`: the minimum inhibitory concentration (MIC) was 17.2 µM (≈ 6.24 µg/mL) in test [1] (ATCC 35822, 168 h) and 17.2 µM (≈ 6.24 µg/mL) in test [2] (ATCC 35338, 168 h). For `CC1CC2=C(O1)c1ccccc1C(=O)C2=O` (stereo not given), the MIC entry in test [1] and in test [2] was “inactive” in each case. Consider `CC1Cc2c(c3ccccc3c3nc(-c4ccc([N+](=O)[O-])cc4)oc23)O1` (stereo not given), for which the MIC in test [1] (ATCC 35822, 168 h) is over 289 µM; in test [2] (ATCC 35338, 168 h), 289 µM (≈ 100 µg/mL).

Take `CC1(C)CCc2c(c3ccccc3c3nc(-c4ccc(C#N)cc4)oc23)O1`: the MIC came out at 8.8 µM (≈ 3.12 µg/mL) in test [1] (ATCC 35822, 168 h) and 4.4 µM (≈ 1.56 µg/mL) in test [2] (ATCC 35338, 168 h).

In test [1] (ATCC 35822, 168 h), `CC1(C)Cc2c(c3ccccc3c3nc(-c4ccc([N+](=O)[O-])cc4)oc23)O1` registered a minimum inhibitory concentration (MIC) of over 278 µM.

`Cc1ccc(-c2nc3c([nH]2)c2c(c4ccccc43)OC(C)(C)C2)cc1`: the MIC in test [1] (ATCC 35822, 168 h) is over 304 µM; in test [2] (ATCC 35338, 168 h), 304 µM (≈ 100 µg/mL). Take `CO[C@H]1/C=C/O[C@@]2(C)Oc3c(C)c(O)c4c(O)c(c(/C=N/N5CCN(C)CC5)c(O)c4c3C2=O)NC(=O)/C(C)=C\C=C\[C@H](C)[C@H](O)[C@@H](C)[C@@H](O)[C@@H](C)[C@H](OC(C)=O)[C@@H]1C` [RIFAMPIN]: the minimal inhibitory concentration (MIC) in test [1] (ATCC 35822, 168 h) was at most 0.1 µM; in test [2] (ATCC 35338, 168 h), over 4.8 µM. Take `CC1(C)CCc2c(c3ccccc3c3nc(-c4cnc5ccccc5c4)[nH]c23)O1`: the MIC entry in test [1] and in test [2] was “inactive” in each case. In the case of `CC1(C)CCc2c(c3ccccc3c3nc(-c4ccc(C(F)(F)F)cc4)[nH]c23)O1`, the MIC result in test [1] and in test [2] was “inactive” in each case. Regarding `CC1(C)CCc2c(c3ccccc3c3nc(-c4ccc(C#N)cc4)[nH]c23)O1`, the MIC entry in test [1] and in test [2] was “inactive” in each case. Take `CC1(C)CCc2c(c3ccccc3c3nc(-c4ccccc4Br)[nH]c23)O1`: the minimal inhibitory concentration (MIC) in test [1] (ATCC 35822, 168 h) came out at 15.3 µM (≈ 6.23 µg/mL); in test [2] (ATCC 35338, 168 h) it was 15.3 µM (≈ 6.23 µg/mL). For the compound `CC1(C)CCc2c(c3ccccc3c3nc(-c4cccc(C#N)c4)oc23)O1`, the minimum inhibitory concentration (MIC) came to 17.6 µM (≈ 6.24 µg/mL) in test [1] (ATCC 35822, 168 h) and 17.6 µM (≈ 6.24 µg/mL) in test [2] (ATCC 35338, 168 h). Turning to `Cc1ccc(-c2nc3c(o2)c2c(c4ccccc43)OC(C)(C)C2)cc1`, the MIC in test [1] (ATCC 35822, 168 h) was over 304 µM.

For the compound `CC1(C)CCc2c(c3ccccc3c3nc(-c4cccc(C#N)c4)[nH]c23)O1`, the MIC result in test [1] and in test [2] was “inactive” throughout. Regarding `CC1(C)CCc2c(c3ccccc3c3nc(-c4cccc([N+](=O)[O-])c4)[nH]c23)O1`, the MIC result in test [1] and in test [2] was “inactive” throughout. As to `CC1(C)CCc2c(c3ccccc3c3nc(-c4ccccn4)[nH]c23)O1`, the minimal inhibitory concentration (MIC) came out at 19 µM (≈ 6.26 µg/mL) in test [1] (ATCC 35822, 168 h) and 19 µM (≈ 6.26 µg/mL) in test [2] (ATCC 35338, 168 h). With `CC1(C)CCc2c(c3ccccc3c3nc(-c4cc5ccccc5cn4)[nH]c23)O1`, the MIC in test [1] (ATCC 35822, 168 h) was at most 2 µM; in test [2] (ATCC 35338, 168 h), at most 2 µM.

With `CC1(C)CCc2c(c3ccccc3c3nc(-c4ccccc4C#N)oc23)O1`, the minimal inhibitory concentration (MIC) in test [1] (ATCC 35822, 168 h) came out at 17.6 µM (≈ 6.24 µg/mL); in test [2] (ATCC 35338, 168 h), 17.6 µM (≈ 6.24 µg/mL).

With `CC1(C)Cc2c(c3ccccc3c3nc(-c4ccccc4)[nH]c23)O1`, the minimum inhibitory concentration (MIC) in test [1] (ATCC 35822, 168 h) was over 318 µM; in test [2] (ATCC 35338, 168 h), 318 µM (≈ 100 µg/mL). `C=CCC1Cc2c(c3ccccc3c3nc4ccccc4nc23)OC1(C)C` (stereo not given) showed a minimal inhibitory concentration (MIC) in test [3] of 0.78 µg/mL (≈ 2.2 µM). For `NNC(=O)c1ccncc1` [ISONIAZID], the MIC was 7.3 µM (≈ 1 µg/mL) in test [1] (ATCC 35822, 168 h) and at most 0.4 µM in test [2] (ATCC 35338, 168 h). Take `CC1(C)CCc2c(c3ccccc3c3nc(-c4ccc(F)cc4)[nH]c23)O1`: the minimum inhibitory concentration (MIC) in test [1] (ATCC 35822, 168 h) was determined as 18 µM (≈ 6.24 µg/mL); in test [2] (ATCC 35338, 168 h), 18 µM (≈ 6.24 µg/mL).
